In brackets after ≈: the same amount, converted by molar mass.
How the values were obtained:
Type in all cases: functional
Alternaria porri = experiment: Fungicidal activity against Alternaria porri by poisoned food technique; details: read-out: ED50 (the source's name)
Macrophomina phaseolina = experiment: Fungicidal activity against Rhizoctonia bataticola by poisoned food technique; details: read-out: ED50 (the source's name)
Fusarium oxysporum = experiment: Fungicidal activity against Fusarium oxysporum by poisoned food technique; details: read-out: ED50 (the source's name)
Spodoptera litura [1] = experiment: Insecticidal activity against third-instar larval stage of prestarved Spodoptera litura in castor leaf assessed as mortality at 0.1% treated for 2 secs before larval infestation measured after 24 hr by feeding method
Method in brief: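 Castor leaf is dipped 2 s in 0.1% compound solution, air-dried, and placed on moist filter paper in 9 cm Petri plates. Larvae starved 4 h beforehand are released singly, one per plate. Thirty replicates per treatment, solvent control. Mortality is scored after 24 h.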

Callosobruchus maculatus = experiment: Insecticidal activity against adult Callosobruchus maculatus assessed as mortality at 0.1% at 27 +/-1 degC after 24 hr by contact based film residue method
Method in brief: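 Lab-reared adults, 2-5 days old, exposed to a dry film: 1 mL of 0.1% compound solution in dichloromethane is swirled in a 90 mm Petri plate and dried 3-5 min. Ten adults per plate are held at 27 ± 1 °C and 70% RH. Mortality is scored at 24 h, with no response to touch counted as dead. Triplicates, solvent control, malathion reference.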

Spodoptera litura [2] = experiment: Insecticidal activity against third-instar larval stage of Spodoptera litura assessed as mortality at 0.1% applied topically on the ventral side of the larvae measured after 24 hr by contact method
Method in brief: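 Field-collected larvae are reared in the lab at 27 ± 1 °C and 70% RH. Two microliters of a 0.1% dichloromethane solution is applied to the ventral side. Ten treated larvae are kept per glass bottle and fed fresh castor leaves. Mortality is recorded at 24 h. Triplicate, solvent control.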

Rhizoctonia solani = experiment: Fungicidal activity against Rhizoctonia solani by poisoned food technique; details: read-out: ED50 (the source's name)
Athelia rolfsii = experiment: Fungicidal activity against Athelia rolfsii by poisoned food technique; details: Agroathelia rolfsii; read-out: ED50 (the source's name)
Tribolium castaneum = experiment: Insecticidal activity against adult Tribolium castaneum (red flour beetle) in compound pre-treated green gram grains assessed as mortality at 20 mg/kg after 48 hr by feeding based residue method; details: in Vigna radiata
Method in brief: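 Green gram grains are treated with compound in dichloromethane (0.6 mg in 5 mL) at 20 mg active ingredient per kg grain (0.002%). Ten adults are released onto 10 g of treated grain in a plastic box. Mortality is recorded after 48 h. Triplicate, solvent-treated control.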

Structure (SMILES)	EC50 (Alternaria porri) [µg/mL]	EC50 (Macrophomina phaseolina) [µg/mL]	EC50 (Fusarium oxysporum) [µg/mL]	mortality (Spodoptera litura [1]) [%]	mortality (Callosobruchus maculatus) [%]	mortality (Spodoptera litura [2]) [%]	EC50 (Rhizoctonia solani) [µg/mL]	EC50 (Athelia rolfsii) [µg/mL]	mortality at 20 mg/kg (Tribolium castaneum) [%]
CCn1cc(C(=O)N/N=C/c2ccc(O)c(OC)c2)c(=O)c2ccc(C)nc21	128 (≈ 337 µM)	528 (≈ 1390 µM)	377 (≈ 991 µM)	100	20	20	317 (≈ 833 µM)	460 (≈ 1210 µM)	
CCn1cc(C(=O)N/N=C/c2ccc(OC)cc2OC)c(=O)c2ccc(C)nc21	131 (≈ 332 µM)	382 (≈ 969 µM)	176 (≈ 447 µM)	100	12	10	188 (≈ 477 µM)	375 (≈ 950 µM)	
CCn1cc(C(=O)N/N=C/c2ccccc2Cl)c(=O)c2ccc(C)nc21	90.1 (≈ 244 µM)	593 (≈ 1610 µM)	143 (≈ 389 µM)	10	30	10	246 (≈ 666 µM)	570 (≈ 1550 µM)	10
CCn1cc(C(=O)N/N=C/c2ccc(O)cc2)c(=O)c2ccc(C)nc21	146 (≈ 416 µM)	308 (≈ 878 µM)	181 (≈ 517 µM)	70	40	10	330 (≈ 943 µM)	364 (≈ 1040 µM)	
CCn1cc(C(=O)N/N=C/c2ccc3ccccc3c2)c(=O)c2ccc(C)nc21	75.6 (≈ 197 µM)	256 (≈ 666 µM)	89.5 (≈ 233 µM)	70	0	10	192 (≈ 498 µM)	202 (≈ 526 µM)	10
CCOc1cc(/C=N/NC(=O)c2cn(CC)c3nc(C)ccc3c2=O)ccc1O	92.1 (≈ 234 µM)	400 (≈ 1010 µM)	185 (≈ 469 µM)	90	22	10	356 (≈ 903 µM)	384 (≈ 974 µM)	
CCn1cc(C(=O)N/N=C/c2ccc(OC)c(OC)c2)c(=O)c2ccc(C)nc21	102 (≈ 259 µM)	285 (≈ 722 µM)	137 (≈ 346 µM)	40	10		172 (≈ 435 µM)	359 (≈ 909 µM)	
CCn1cc(C(=O)N/N=C/c2ccc(C(C)C)cc2)c(=O)c2ccc(C)nc21	124 (≈ 331 µM)	453 (≈ 1200 µM)	277 (≈ 736 µM)	10	20		252 (≈ 671 µM)	464 (≈ 1230 µM)	
CCn1cc(C(=O)N/N=C/c2ccccn2)c(=O)c2ccc(C)nc21	77.3 (≈ 230 µM)	372 (≈ 1110 µM)	79.1 (≈ 236 µM)	100	10		170 (≈ 508 µM)	198 (≈ 590 µM)	
CC1(C)C(C=C(Cl)Cl)C1C(=O)OC(C#N)c1cccc(Oc2ccccc2)c1 (stereo not drawn) [ALPHA-CYPERMETHRIN]				100					
CCn1cc(C(=O)N/N=C/c2ccccc2F)c(=O)c2ccc(C)nc21	78.3 (≈ 222 µM)	668 (≈ 1900 µM)	107 (≈ 305 µM)	90	30	10	359 (≈ 1020 µM)	540 (≈ 1530 µM)	10
CCn1cc(C(=O)N/N=C/c2cccc(Br)c2)c(=O)c2ccc(C)nc21	125 (≈ 303 µM)	628 (≈ 1520 µM)	209 (≈ 506 µM)	20	20	10	439 (≈ 1060 µM)	380 (≈ 920 µM)	
CCn1cc(C(=O)N/N=C/c2ccc(Cl)cc2Cl)c(=O)c2ccc(C)nc21	119 (≈ 296 µM)	495 (≈ 1230 µM)	121 (≈ 300 µM)	100	40		354 (≈ 877 µM)	541 (≈ 1340 µM)	
CCn1cc(C(=O)N/N=C/c2ccc(O)cc2O)c(=O)c2ccc(C)nc21	144 (≈ 392 µM)	650 (≈ 1770 µM)	196 (≈ 536 µM)	40	25		342 (≈ 932 µM)	397 (≈ 1080 µM)	
CCn1cc(C(=O)N/N=C/c2cccc(OC)c2)c(=O)c2ccc(C)nc21	57.6 (≈ 158 µM)	210 (≈ 575 µM)	63.1 (≈ 173 µM)	10	10		157 (≈ 432 µM)	242 (≈ 665 µM)	
CCn1cc(C(=O)NN=C2CCCCC2)c(=O)c2ccc(C)nc21	34.2 (≈ 105 µM)	188 (≈ 577 µM)	62.6 (≈ 192 µM)	70	0		166 (≈ 510 µM)	177 (≈ 543 µM)	15

Structure (SMILES)	EC50 (Alternaria porri) [µg/mL]	EC50 (Macrophomina phaseolina) [µg/mL]	EC50 (Fusarium oxysporum) [µg/mL]	mortality (Spodoptera litura [1]) [%]	mortality (Callosobruchus maculatus) [%]	mortality (Spodoptera litura [2]) [%]	EC50 (Rhizoctonia solani) [µg/mL]	EC50 (Athelia rolfsii) [µg/mL]	mortality at 20 mg/kg (Tribolium castaneum) [%]
CCn1cc(C(=O)N/N=C/c2ccc(F)cc2)c(=O)c2ccc(C)nc21	64.8 (≈ 184 µM)	244 (≈ 692 µM)	79.9 (≈ 227 µM)	50	10		234 (≈ 665 µM)	220 (≈ 624 µM)	
CCn1cc(C(=O)N/N=C/c2c3ccccc3cc3ccccc23)c(=O)c2ccc(C)nc21	151 (≈ 348 µM)	390 (≈ 897 µM)	222 (≈ 511 µM)	20	10	10	374 (≈ 861 µM)	429 (≈ 986 µM)	15
CCn1cc(C(=O)N/N=C/c2c(Cl)cccc2Cl)c(=O)c2ccc(C)nc21	87.2 (≈ 216 µM)	255 (≈ 633 µM)	114 (≈ 283 µM)	100	30	10	298 (≈ 738 µM)	282 (≈ 701 µM)	
CCn1cc(C(=O)N/N=C/c2cccc([N+](=O)[O-])c2)c(=O)c2ccc(C)nc21	89 (≈ 235 µM)	272 (≈ 716 µM)	212 (≈ 559 µM)	80	10		245 (≈ 645 µM)	287 (≈ 756 µM)	
CCn1cc(C(=O)N/N=C/c2cc(OC)c(OC)c(OC)c2)c(=O)c2ccc(C)nc21	79.4 (≈ 187 µM)	201 (≈ 474 µM)	102 (≈ 241 µM)	90	10	10	174 (≈ 409 µM)	186 (≈ 438 µM)	
CCn1cc(C(=O)N/N=C/c2ccccc2C)c(=O)c2ccc(C)nc21	109 (≈ 313 µM)	533 (≈ 1530 µM)	129 (≈ 369 µM)	0	10		408 (≈ 1170 µM)	346 (≈ 993 µM)	
CCn1cc(C(=O)N/N=C/c2ccc([N+](=O)[O-])cc2)c(=O)c2ccc(C)nc21	70.1 (≈ 185 µM)	575 (≈ 1520 µM)	125 (≈ 330 µM)	90	10	10	226 (≈ 595 µM)	464 (≈ 1220 µM)	
CCCCC(O)(Cn1cncn1)c1ccc(Cl)cc1Cl (stereo not drawn) [HEXACONAZOLE]	25.5 (≈ 81.2 µM)	4.4 (≈ 14 µM)	20.6 (≈ 65.6 µM)				18.3 (≈ 58.2 µM)	13 (≈ 41.4 µM)	
CCn1cc(C(=O)N/N=C/c2ccc(OC)cc2)c(=O)c2ccc(C)nc21	121 (≈ 332 µM)	301 (≈ 825 µM)	152 (≈ 416 µM)	70	70		238 (≈ 654 µM)	320 (≈ 879 µM)	30
CCn1cc(C(=O)N/N=C/c2ccc(Cl)cc2)c(=O)c2ccc(C)nc21	87.2 (≈ 236 µM)	371 (≈ 1000 µM)	119 (≈ 322 µM)	40	10		308 (≈ 834 µM)	438 (≈ 1190 µM)	
CCn1cc(C(=O)NN=C2C3CC4CC(C3)CC2C4)c(=O)c2ccc(C)nc21	133 (≈ 351 µM)	638 (≈ 1690 µM)	258 (≈ 683 µM)	50	0	10	405 (≈ 1070 µM)	524 (≈ 1380 µM)	10
CCn1cc(C(=O)N/N=C/c2cccc3ccccc23)c(=O)c2ccc(C)nc21	115 (≈ 300 µM)	316 (≈ 821 µM)	134 (≈ 350 µM)	90	0	10	226 (≈ 589 µM)	259 (≈ 674 µM)	
CCn1cc(C(=O)N/N=C/c2cccc(Cl)c2)c(=O)c2ccc(C)nc21	98.8 (≈ 268 µM)	504 (≈ 1370 µM)	132 (≈ 358 µM)	90	10		394 (≈ 1070 µM)	439 (≈ 1190 µM)	
CCn1cc(C(=O)N/N=C/c2ccc(C)cc2)c(=O)c2ccc(C)nc21	87.3 (≈ 251 µM)	378 (≈ 1080 µM)	195 (≈ 560 µM)	70	20	10	372 (≈ 1070 µM)	374 (≈ 1070 µM)	
CCn1cc(C(=O)N/N=C/c2cccc(C)c2)c(=O)c2ccc(C)nc21	66.9 (≈ 192 µM)	322 (≈ 924 µM)	103 (≈ 296 µM)	80	60		301 (≈ 865 µM)	298 (≈ 854 µM)	
C/C=C/C=N/NC(=O)c1cn(CC)c2nc(C)ccc2c1=O	89.8 (≈ 301 µM)	324 (≈ 1090 µM)	95.4 (≈ 320 µM)	60	0		248 (≈ 830 µM)	204 (≈ 683 µM)	

Reference: ChEMBL document CHEMBL3045963, “Synthesis of nalidixic acid based hydrazones as novel pesticides” (2010)
